The values below come from ChEMBL document CHEMBL1909636, “Evaluation of the antiproliferative activity of diterpene isonitriles from the sponge Pseudoaxinella flava in apoptosis-sensitive and apoptosis-resistant cancer cell lines” (2011).

In one test the test system is SK-MEL-28. Nature of the test: Growth inhibition of human SK-MEL-28 cells after 72 hrs by MTT colorimetric assay. It is filed as functional. Conditions: SK-MEL-28, 72 h. The essentials: (§1)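 Cells were exposed to the compound over a range of concentrations for three days (72 h) and growth was read by MTT colorimetric assay. IC50 is the concentration that reduces global growth of the cell population by 50%.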
Background: Formazan colour is commonly taken as a measure of viable cells.

Test [1] relates to PC-3. Nature of the test: Cytostatic activity in human PC3 cells at IC50 by quantitative video microscopy analysis. The test is classed as functional, cell-based. An outline of the steps:
(§2)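 PC3 cells were treated for 72 h at a single concentration taken from the 72 h MTT growth assay and followed by computer-assisted phase-contrast videomicroscopy. Dead cells were scored as rounded and refringent, and cytostatic action was distinguished as inhibited proliferation without cell death. Morphology was examined at ×100 and, for high-magnification views, ×500.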

In test [2] the test system is PC-3. Nature of the test: Growth inhibition of human PC3 cells after 72 hrs by MTT colorimetric assay. The test is classed as functional. The note with it: PC-3, 72 h. The essentials:
as §1

A further test concerns A549. Nature of the test: Growth inhibition of human A549 cells after 72 hrs by MTT colorimetric assay. The test is classed as functional. Conditions: A549, 72 h. The essentials:
as §1

The nature of test [3]: Growth inhibition of human U373 cells after 72 hrs by MTT colorimetric assay. Conditions: U373 MG. It is filed as functional, U-373MG ATCC. An outline of the steps:
as §1

A short description of test [4]: Growth inhibition of human Hs683 cells after 72 hrs by MTT colorimetric assay. It is filed as functional. The note with it: Hs 683, 72 h. The essentials:
as §1

The test system of another test is LoVo. Nature of the test: Growth inhibition of human LoVo cells after 72 hrs by MTT colorimetric assay. It is filed as functional. An outline of the steps: as §1
Test [5] concerns PC-3. Nature of the test: Cytotoxicity against human PC3 cells assessed as cell death at IC50 by quantitative video microscopy analysis. It is filed as functional, cell-based. An outline of the steps:
as §2

Test [6] deals with PC-3. Nature of the test: Induction of apoptosis in human PC3 cells assessed as vacuolization after 72 hrs at IC50 by quantitative video microscopy analysis. The test is classed as functional, cell-based.

Active and inactive are the calls of the source. No cut-off for these calls is given here.

One may read the GI50 as the concentration at which growth is held to half of that of the control. Higher therefore signals lower sensitivity of the cells. Turning to `[C-]#[N+]C(C)(C)C[C@@H]1C[C@H](C)[C@H]2CC[C@](C)([N+]#[C-])[C@@H]3CCC(=C)[C@@H]1[C@H]23`, the 50% growth inhibitory concentration (GI50) in the test with SK-MEL-28 was 32 µM; in the test with PC-3 [2], 3 µM; in the test with A549, 16 µM; in [3], 10 µM; in [4], 4 µM; in the test with LoVo it was 3 µM. Further, in the test with PC-3 [1], the outcome was Active.
Turning to `[C-]#[N+]C(C)(C)C[C@@H]1C[C@H](C)[C@H]2CC[C@H](C)[C@@]3([N+]#[C-])CCC(=C)[C@@H]1[C@H]23` [DIISOCYANOAMPHILECTENE], the concentration for 50% growth inhibition (GI50) in the test on SK-MEL-28 was found to be 6 µM; with PC-3 [2] it was 1 µM; in the test with A549, 42 µM; in test [3], 25 µM; in test [4], 50 µM; in the test with LoVo, 3 µM. Further, in the test on PC-3 [1], the result was Active.
Consider `[C-]#[N+][C@@]1(C)CC[C@H]2[C@H]3[C@@H](C(=C)CC[C@H]31)[C@H](CC(=C)C)C[C@@H]2C`, for which, in the test on PC-3 [5], the outcome was Active. Halving of growth in the test on PC-3 [2] (GI50) required 7 µM.
Regarding `[C-]#[N+][C@@]1(C)CC[C@H]2[C@H]3[C@@H](C(=C)CC[C@H]31)[C@H](C=C(C)C)C[C@@H]2C`, the outcome in the test with PC-3 [5] and in the test on PC-3 [6] was Active. Also, it took 7 µM to inhibit growth in the test with PC-3 [2] by half (GI50).
